Source: the array DNA melting data of Ke et al. (doi:10.1101/2024.01.08.574731)

Tests used:
[1] = folding enthalpy; higher = less favourable; fluorescence melt of hairpins on a sequencing array, two-state fit; conditions: sodium 0.088 M
Method in brief: (§1)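 Folding enthalpy and melting temperature were estimated with bootstrapped two-state fits and combined across four replicates by inverse-variance weighting, with fitted temperatures raised by 9.35 °C to match UV melts. The data were Cy3 fluorescence of library hairpins, with annealed Cy3 and quencher oligos, on a sequenced MiSeq flow cell in 50 mM Na-HEPES pH 8.0, 25 mM NaCl, imaged in 2.5 °C steps up to 60 °C and normalised to pre-quench Cy3 and control constructs.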

[2] = melting temperature; fluorescence melt of hairpins on a sequencing array, two-state fit, raised by 9.35 °C to match UV melts; conditions: sodium 0.088 M
Method in brief: as §1

Sequence | folding enthalpy [1] | Tm [2]
GGACTCGAAAGAGAGTCC ((((((....)))..))) | -40.5 kcal/mol | 54.5 °C
GCGTTGGCACGC ((((....)))) | -17.2 kcal/mol | 50 °C
GTCCAGTCGAAAGACGAC (((..(((....)))))) | -15 kcal/mol | 34.8 °C
GATCTTGTGAAAGATC ((((((....)))))) | -37.3 kcal/mol | 51.2 °C
AGTGTGAAAACACT (((((....))))) | -19.5 kcal/mol | 49.7 °C
GCGACAGGAAACTGTCAC (.(((((....))))).) | -16.6 kcal/mol | 43.8 °C
GAGGGTGGAAACGCCTTC ((.((.(....).)).)) | -25.7 kcal/mol | 34.1 °C
GACCGGCGAAAGCCTGTC (((.(((....))).))) | -22.3 kcal/mol | 49.6 °C
GAGGCCGAAAGGCTGCTC ((((((....)))..))) | -12.1 kcal/mol | 45.9 °C
GCTAGACGAAAGTCCAGC (((.(((....))).))) | -24.9 kcal/mol | 47.6 °C
GAATCCGGAAACGGACTC ((.((((....)))).)) | -17.9 kcal/mol | 36.2 °C
GATCCGTGTCCGGATC ((((((....)))))) | -34 kcal/mol | 57.5 °C
GATCTTGGTGAAGATC ((((((....)))))) | -27.2 kcal/mol | 45.4 °C
GACGAGCGAAAGCTGTC (((.(((....)))))) | -32.3 kcal/mol | 53 °C
GATCCGCTTACGGATC ((((((....)))))) | -37.3 kcal/mol | 59 °C
GAAGTACGAAAGTAGTTC (((.(((....))).))) | -34.8 kcal/mol | 46.8 °C
GGACGGTCGAAAGACTCC (((..(((....)))))) | -12.2 kcal/mol | 29.5 °C
GGCACCGAAAGGTATGCC ((((((....)))..))) | -25.1 kcal/mol | 51.6 °C
GATCCTTAAAAGGATC ((((((....)))))) | -41.7 kcal/mol | 49.7 °C
GATCCGACCCCGGATC ((((((....)))))) | -42.1 kcal/mol | 54.4 °C
GATCATTGTCATGATC ((((((....)))))) | -31.7 kcal/mol | 46.2 °C
GCGCGCGAAAGCGTACGC ((((((....)))..))) | -17.5 kcal/mol | 61.5 °C
GCGGCAACCCGC ((((....)))) | -24.7 kcal/mol | 51.9 °C
GTGTGGGGAAACTCACAC (((((.(....).))))) | -36.3 kcal/mol | 52.3 °C

Sequence | folding enthalpy [1] | Tm [2]
GCGGAGTCCCGC ((((....)))) | -21.1 kcal/mol | 55.7 °C
GATCTCTCTTGAGATC ((((((....)))))) | -37.9 kcal/mol | 53.5 °C
GCTGTGCGAAAGCAATGC ((..(((....)))..)) | -19.1 kcal/mol | 42.8 °C
GATCCTTTAAAGGATC ((((((....)))))) | -40.9 kcal/mol | 53.4 °C
GTCCGAGGAAACTCGGGC (.(((((....))))).) | -30.3 kcal/mol | 59.5 °C
GATCATAGAATGATC ((((((...)))))) | -36 kcal/mol | 48 °C
GCGTTTATACGC ((((....)))) | -27.7 kcal/mol | 55.7 °C
GTCTCCGAAAGGAGAGAC ((((((....)))..))) | -11.4 kcal/mol | 48 °C
CGCAGCGGAAACGCAGCG (((.(((....))).))) | -29.9 kcal/mol | 68.5 °C
GCGCCACCGAAAGGTCGC (((..(((....)))))) | -23.5 kcal/mol | 51.4 °C
GATCCAAGTCTGGATC ((((((....)))))) | -41.8 kcal/mol | 49 °C
GGCATGAAAATGCC (((((....))))) | -26 kcal/mol | 62.8 °C
GCAACCGGAAACGGCTGC (((.(((....))).))) | -40.9 kcal/mol | 53 °C
GATCCAGCGCTGGATC ((((((....)))))) | -54.5 kcal/mol | 60.1 °C
GTCAGGACGAAAGTCGAC (((..(((....)))))) | -18.7 kcal/mol | 41.3 °C
GCGACAAATCGC ((((....)))) | -16.5 kcal/mol | 43.6 °C
GTGTCGGGAAACTGGCAC (((.(.(....).).))) | -29.2 kcal/mol | 45.9 °C
GACCCCGAAAGGGAAGTC ((((((....)))..))) | -16.1 kcal/mol | 42.1 °C
GATCCGTGGACGGATC ((((((....)))))) | -41 kcal/mol | 62.9 °C
GAGATAGGAAACCATCTC (((((.(....).))))) | -23.5 kcal/mol | 34.1 °C
GATCGCATCCGCGATC ((((((....)))))) | -33.4 kcal/mol | 68.7 °C
GATCCGAGACCGGATC ((((((....)))))) | -36.6 kcal/mol | 54.4 °C
GGCAGTGGAAACACTGTC (.(((((....))))).) | -30.2 kcal/mol | 54.1 °C
GGCTCGGGAAACCGGGCC (((.(((....))).))) | -38.4 kcal/mol | 66 °C

Sequence | folding enthalpy [1] | Tm [2]
GCAGTCTCGAAAGAGTGC (((..(((....)))))) | -25.4 kcal/mol | 45.8 °C
GCACGCGAAAGCGGCTGC ((((((....)))..))) | -14.7 kcal/mol | 65.4 °C
GGGTGCGAAAGCAAGCCC ((((((....)))..))) | -23.1 kcal/mol | 53.8 °C
GATCACCTGGTGATC ((((((...)))))) | -33.1 kcal/mol | 58.1 °C
GCAGGTCCGAAAGGATGC (((..(((....)))))) | -16.6 kcal/mol | 37.7 °C
CGCCCGGAAACGGCGCG ((((((....))).))) | -26.8 kcal/mol | 58.4 °C
GAGTGCGGAAACGTGCTC (((..((....))..))) | -38 kcal/mol | 49.5 °C
GATATCCGAAAGGAGATC (((.(((....))).))) | -33.1 kcal/mol | 49.9 °C
GCATCGCGAAAGCGTCGC ((..(((....)))..)) | -11.5 kcal/mol | 42.1 °C
GCGGTGACGAAAGTCCGC (((..(((....)))))) | -30.8 kcal/mol | 57.2 °C
GTGTACGAAAGTATCAC ((((((....))).))) | -22.8 kcal/mol | 43.6 °C
GTTGCAGGAAACTGTAAC (((.(((....))).))) | -29.8 kcal/mol | 45.8 °C
GGCTTGAAAAAGCC (((((....))))) | -31.3 kcal/mol | 59.6 °C
GTGTTCGAAAGAAGACAC ((((((....)))..))) | -20.8 kcal/mol | 37.9 °C
GTTGGCTCGAAAGAGAAC (((..(((....)))))) | -17.1 kcal/mol | 34.9 °C
GATCCCCACGGGGATC ((((((....)))))) | -36.2 kcal/mol | 66.4 °C
GGTGTCGAAAGACCAACC ((((((....)))..))) | -15.3 kcal/mol | 37.5 °C
GATCTTCCTGAAGATC ((((((....)))))) | -39.8 kcal/mol | 51.2 °C
GCGGCGGCGAAAGCCCGC (((..(((....)))))) | -12.3 kcal/mol | 65.6 °C
GATCCATATGTGGATC ((((((....)))))) | -38.1 kcal/mol | 54.9 °C
GCCCGGCGAAAGCCATGC ((..(((....)))..)) | -8.55 kcal/mol | 28.8 °C
GGGATGTCGAAAGACCCC (((..(((....)))))) | -18.8 kcal/mol | 44.9 °C
GAATCCGAAAGGATTTTC ((((((....)))..))) | -15.7 kcal/mol | 48.9 °C
GCCGGTTCGAAAGAAGGC (((..(((....)))))) | -22.8 kcal/mol | 38.8 °C

Sequence | folding enthalpy [1] | Tm [2]
GCACCTCGAAAGAGCTGC (((.(((....))).))) | -25.5 kcal/mol | 42.2 °C
GATCAGTGATCTGATC ((((((....)))))) | -36.1 kcal/mol | 50.2 °C
GTCCGTCGAAAGACAGAC (((.(((....))).))) | -22.3 kcal/mol | 47 °C
GTTTGCACGAAAGTGAAC (((..(((....)))))) | -13.9 kcal/mol | 31.2 °C
CGTTCGGAAACGAACACG ((((((....)))..))) | -11.5 kcal/mol | 39.1 °C
GCCTTGCGAAAGCGAAGC ((.(.((....)).).)) | -8.01 kcal/mol | 45 °C
GAAACACCGAAAGGTTTC (((..(((....)))))) | -17.4 kcal/mol | 31.9 °C
GCTTTGCGAAAGCATTGC ((..(((....)))..)) | -19.3 kcal/mol | 40.9 °C
GATCTAGGCCTAGATC ((((((....)))))) | -56 kcal/mol | 52.4 °C
GATCCCGGGTGGGATC ((((((....)))))) | -36 kcal/mol | 60.3 °C
GATCCCTTACGGGATC ((((((....)))))) | -38.9 kcal/mol | 61.5 °C
GTAGTAGAAATACTAC ((((((....)))))) | -26.1 kcal/mol | 43.1 °C
GATCAGATAACTGATC ((((((....)))))) | -34.5 kcal/mol | 46.8 °C
GCTTGGCGAAAGCTAGGC ((.(.((....)).).)) | -17 kcal/mol | 44.6 °C
GTGTTGCGAAAGCAGCAC (((.(((....))).))) | -30.2 kcal/mol | 64.3 °C
GCGAAGCGAAAGCCTGGC ((.(.((....)).).)) | -5.56 kcal/mol | 34.1 °C
CGGAGCCGGAAACGGCCG (((..(((....)))))) | -11.2 kcal/mol | 46.6 °C
GCGACTATCGC ((((...)))) | -16.8 kcal/mol | 46.6 °C
GCGTCCCGAAAGGGTCGC (((.(((....))).))) | -36.9 kcal/mol | 67.8 °C
GCGAAAGGTCGC ((((....)))) | -14.1 kcal/mol | 41.4 °C
GATCCTCGATAGGATC ((((((....)))))) | -29.4 kcal/mol | 50.2 °C
